The target in assay [1] is T1, 5-hydroxytryptamine receptor 6 (Homo sapiens, UniProt P50406). The assay is described as follows: Antagonist activity at human recombinant 5HT6 receptor expressed in HEK293 cells assessed as inhibition of serotonin-induced cAMP production by LANCE assay relative to serotonin. It counts as functional, cell-based. The essentials: (§1)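 HEK-293 cells with a tetracycline-inducible (T-Rex) human 5-HT6 receptor, grown in DMEM/10% FBS with blasticidin S and zeocin and induced with tetracycline the day before. Medium was swapped for HBSS with 1 mM MgCl2, 1 mM CaCl2, IBMX and 5 mM HEPES, pH 7.4. Compounds (0.1% DMSO) were added 15 min at RT, then 10 nM serotonin for 30 min. cAMP read by LANCE; 2 independent experiments in duplicate.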
T1 sequence (P50406 whole entry): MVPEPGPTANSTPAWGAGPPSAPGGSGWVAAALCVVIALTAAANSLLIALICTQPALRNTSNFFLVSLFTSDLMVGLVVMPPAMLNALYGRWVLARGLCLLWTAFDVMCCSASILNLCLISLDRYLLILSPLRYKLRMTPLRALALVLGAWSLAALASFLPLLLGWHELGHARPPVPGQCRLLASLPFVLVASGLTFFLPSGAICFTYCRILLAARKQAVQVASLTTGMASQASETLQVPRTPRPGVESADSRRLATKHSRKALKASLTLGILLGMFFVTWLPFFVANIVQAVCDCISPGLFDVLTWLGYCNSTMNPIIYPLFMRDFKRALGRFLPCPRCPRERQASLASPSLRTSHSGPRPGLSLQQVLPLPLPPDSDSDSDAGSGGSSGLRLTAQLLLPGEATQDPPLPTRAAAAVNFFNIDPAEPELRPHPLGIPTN
A general note: cAMP levels reflect the balance of adenylyl cyclase and phosphodiesterase activity.

In assay [2] the target is T2, 5-hydroxytryptamine receptor 7 (Homo sapiens, UniProt P34969). In words: Binding affinity to 5HT7 receptor by radioligand displacement assay. In short, it runs like this: (§2)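 Competitive displacement of the corresponding radioligand, run by an outside contract lab under its internal protocols. Data from one representative experiment in duplicate.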
T2 sequence (P34969 whole entry): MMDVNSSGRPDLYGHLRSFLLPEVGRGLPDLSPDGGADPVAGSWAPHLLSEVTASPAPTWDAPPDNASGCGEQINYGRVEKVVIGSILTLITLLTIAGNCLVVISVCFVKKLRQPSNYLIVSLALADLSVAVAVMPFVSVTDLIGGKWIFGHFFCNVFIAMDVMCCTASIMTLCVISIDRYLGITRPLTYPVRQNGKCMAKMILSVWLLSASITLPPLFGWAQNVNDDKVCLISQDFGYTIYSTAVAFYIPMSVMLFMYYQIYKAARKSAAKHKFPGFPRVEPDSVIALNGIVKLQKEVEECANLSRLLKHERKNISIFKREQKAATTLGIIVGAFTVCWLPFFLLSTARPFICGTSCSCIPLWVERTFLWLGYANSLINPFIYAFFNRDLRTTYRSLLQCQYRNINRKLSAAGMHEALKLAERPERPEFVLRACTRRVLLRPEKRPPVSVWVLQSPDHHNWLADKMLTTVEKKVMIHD
Background: Loss of bound radioactivity is the signal in a displacement assay; it reports binding, not function.

In assay [3] the target is T3, 5-hydroxytryptamine receptor 2C (Homo sapiens, UniProt P28335).
T3 sequence (P28335 whole entry): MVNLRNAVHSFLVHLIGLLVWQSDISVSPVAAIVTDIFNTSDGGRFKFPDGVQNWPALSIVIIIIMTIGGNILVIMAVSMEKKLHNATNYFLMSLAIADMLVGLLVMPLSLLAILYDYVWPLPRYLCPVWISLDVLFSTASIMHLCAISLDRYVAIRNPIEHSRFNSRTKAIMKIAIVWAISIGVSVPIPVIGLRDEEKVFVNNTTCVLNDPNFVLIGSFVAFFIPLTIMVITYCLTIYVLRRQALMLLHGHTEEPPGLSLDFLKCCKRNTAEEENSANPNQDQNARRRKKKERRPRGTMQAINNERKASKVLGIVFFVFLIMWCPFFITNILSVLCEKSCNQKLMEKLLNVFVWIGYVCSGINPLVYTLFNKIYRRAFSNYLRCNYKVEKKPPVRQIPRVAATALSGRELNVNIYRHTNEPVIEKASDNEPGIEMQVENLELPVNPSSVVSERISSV
In words: (§3) Binding affinity to 5HT2C receptor by radioligand displacement assay. In short, it runs like this: as §2

For assay [4], the target named is T1, 5-hydroxytryptamine receptor 6. In words: Binding affinity to human recombinant 5HT6 receptor.
Assay [5] shares this target. The assay is described as follows: Binding affinity to human recombinant 5HT6 receptor by radioligand displacement assay. The essentials:
as §2

Assay [6] addresses T4, 5-hydroxytryptamine receptor 1A (Homo sapiens, UniProt P08908).
T4 sequence (P08908 whole entry): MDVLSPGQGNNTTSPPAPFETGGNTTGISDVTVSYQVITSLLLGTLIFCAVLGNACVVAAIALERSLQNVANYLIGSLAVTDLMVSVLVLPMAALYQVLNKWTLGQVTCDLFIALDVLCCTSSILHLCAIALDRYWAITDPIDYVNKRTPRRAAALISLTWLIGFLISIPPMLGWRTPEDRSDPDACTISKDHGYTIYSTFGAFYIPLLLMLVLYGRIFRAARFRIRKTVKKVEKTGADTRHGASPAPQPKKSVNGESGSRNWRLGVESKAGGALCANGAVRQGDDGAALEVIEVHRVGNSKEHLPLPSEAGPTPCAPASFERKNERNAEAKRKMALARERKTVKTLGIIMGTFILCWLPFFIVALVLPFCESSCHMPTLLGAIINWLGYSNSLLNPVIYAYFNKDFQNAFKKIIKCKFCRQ
In words: Binding affinity to 5HT1A receptor by radioligand displacement assay.

Assay [7] deals with 5-hydroxytryptamine receptor 6 (Rattus norvegicus, UniProt P31388). The assay is described as follows: Binding affinity to rat recombinant 5HT6 receptor.
Sequence of 5-hydroxytryptamine receptor 6 (Rattus norvegicus, UniProt P31388) (P31388 whole entry): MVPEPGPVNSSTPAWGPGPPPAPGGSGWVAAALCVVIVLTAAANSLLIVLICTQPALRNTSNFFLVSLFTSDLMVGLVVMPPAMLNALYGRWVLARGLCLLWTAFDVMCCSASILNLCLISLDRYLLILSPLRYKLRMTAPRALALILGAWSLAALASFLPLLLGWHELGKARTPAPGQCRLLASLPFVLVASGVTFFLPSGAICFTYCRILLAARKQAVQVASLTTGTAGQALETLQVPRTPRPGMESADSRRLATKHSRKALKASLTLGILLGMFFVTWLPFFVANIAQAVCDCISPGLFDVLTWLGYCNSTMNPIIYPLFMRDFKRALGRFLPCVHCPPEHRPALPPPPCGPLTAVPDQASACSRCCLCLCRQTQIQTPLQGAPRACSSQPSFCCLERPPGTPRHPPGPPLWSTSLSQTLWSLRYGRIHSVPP
The target of assay [8] is T1, 5-hydroxytryptamine receptor 6. In words: Antagonist activity at human recombinant 5HT6 receptor expressed in HEK293 cells assessed as inhibition of serotonin-induced cAMP production by LANCE assay. Type of assay: functional, cell-based. Particulars: read-out: IC50. In short, it runs like this:
as §1

For assay [9], the target named is 5-hydroxytryptamine receptor 2A (Homo sapiens) (UniProt P28223). In words: Binding affinity to 5HT2A receptor at 1 uM by radioligand displacement assay. The essentials: (§4)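 Target specificity panel: single-concentration competitive displacement of each target's radioligand, with compound at 1 µM or 10 µM as stated per line. Run by an outside contract lab under its internal protocols; mean ± SE, n = 2.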
Sequence of 5-hydroxytryptamine receptor 2A (Homo sapiens) (P28223 whole entry): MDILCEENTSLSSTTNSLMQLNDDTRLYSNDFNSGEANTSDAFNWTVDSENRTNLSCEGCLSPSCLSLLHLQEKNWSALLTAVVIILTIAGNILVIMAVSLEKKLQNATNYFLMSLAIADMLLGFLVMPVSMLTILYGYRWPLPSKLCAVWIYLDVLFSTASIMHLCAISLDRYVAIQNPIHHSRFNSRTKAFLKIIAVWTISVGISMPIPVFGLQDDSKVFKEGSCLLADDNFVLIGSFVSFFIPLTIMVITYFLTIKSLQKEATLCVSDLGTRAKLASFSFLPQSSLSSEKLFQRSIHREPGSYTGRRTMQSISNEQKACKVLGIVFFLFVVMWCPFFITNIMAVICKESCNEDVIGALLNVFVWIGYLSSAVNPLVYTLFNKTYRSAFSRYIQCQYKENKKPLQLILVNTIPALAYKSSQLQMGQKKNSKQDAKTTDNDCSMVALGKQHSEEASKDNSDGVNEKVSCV

Assay [10] in a line: Binding affinity to L-type calcium channel at 1 uM by radioligand displacement assay. The essentials:
as §4

The nature of assay [11]: Binding affinity to glycine transporter at 1 uM by radioligand displacement assay. In short, it runs like this: as §4
Assay [12] has as its target 5-hydroxytryptamine receptor 2B (Homo sapiens) (UniProt P41595). The assay is described as follows: Binding affinity to 5HT2B receptor at 1 uM by radioligand displacement assay. The essentials: as §4
For assay [13], the target named is T5, 5-hydroxytryptamine receptor 2C (Homo sapiens) (UniProt P28335).
T5 sequence (whole entry): T3 sequence (P28335 whole entry)
Described as §3. In short, it runs like this: as §2

For assay [14], the target named is T1, 5-hydroxytryptamine receptor 6. In words: Binding affinity to human recombinant 5HT6 receptor at 1 uM by radioligand displacement assay. In short, it runs like this:
as §4

Assay [15] addresses Sodium-dependent noradrenaline transporter (Homo sapiens) (UniProt P23975). In words: Binding affinity to norepinephrine transporter at 1 uM by radioligand displacement assay. In short, it runs like this:
as §4

The target of assay [16] is T6, Alpha-1B adrenergic receptor (Homo sapiens) (UniProt P35368).
T6 sequence (whole entry): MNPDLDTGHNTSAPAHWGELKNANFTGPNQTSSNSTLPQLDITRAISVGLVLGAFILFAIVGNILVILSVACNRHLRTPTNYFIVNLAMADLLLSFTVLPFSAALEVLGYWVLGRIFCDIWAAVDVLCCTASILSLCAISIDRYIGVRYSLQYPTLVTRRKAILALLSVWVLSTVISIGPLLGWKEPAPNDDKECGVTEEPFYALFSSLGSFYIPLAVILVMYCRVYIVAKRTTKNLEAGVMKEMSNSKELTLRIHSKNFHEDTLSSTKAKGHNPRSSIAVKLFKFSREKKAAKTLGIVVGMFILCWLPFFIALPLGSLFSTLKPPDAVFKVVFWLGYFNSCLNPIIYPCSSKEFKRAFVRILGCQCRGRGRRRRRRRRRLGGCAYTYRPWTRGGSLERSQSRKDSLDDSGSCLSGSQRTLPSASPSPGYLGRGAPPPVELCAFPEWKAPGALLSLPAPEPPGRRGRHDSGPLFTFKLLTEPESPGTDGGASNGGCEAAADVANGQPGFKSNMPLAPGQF
The assay is described as follows: Binding affinity to adrenergic Alpha-1B receptor at 1 uM by radioligand displacement assay. In short, it runs like this: as §4

For assay [17], the target named is T7, Alpha-1A adrenergic receptor (Homo sapiens) (UniProt P35348).
T7 sequence (whole entry): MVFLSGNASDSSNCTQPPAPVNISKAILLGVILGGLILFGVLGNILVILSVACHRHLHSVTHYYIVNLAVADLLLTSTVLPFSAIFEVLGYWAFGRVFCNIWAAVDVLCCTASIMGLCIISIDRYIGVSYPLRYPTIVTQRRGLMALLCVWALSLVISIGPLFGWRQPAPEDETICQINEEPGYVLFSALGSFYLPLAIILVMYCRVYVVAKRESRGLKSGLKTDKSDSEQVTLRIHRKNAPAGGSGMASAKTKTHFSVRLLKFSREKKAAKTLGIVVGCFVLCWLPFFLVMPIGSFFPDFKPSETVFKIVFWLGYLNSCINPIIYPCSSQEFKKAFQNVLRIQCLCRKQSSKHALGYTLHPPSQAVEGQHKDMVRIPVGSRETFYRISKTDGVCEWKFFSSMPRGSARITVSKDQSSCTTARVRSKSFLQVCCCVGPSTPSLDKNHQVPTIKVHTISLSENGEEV
In words: Binding affinity to adrenergic alpha1A receptor at 1 uM by radioligand displacement assay. The essentials: as §4

Assay [18] addresses T8, Alpha-2A adrenergic receptor (Homo sapiens) (UniProt P08913).
T8 sequence (whole entry): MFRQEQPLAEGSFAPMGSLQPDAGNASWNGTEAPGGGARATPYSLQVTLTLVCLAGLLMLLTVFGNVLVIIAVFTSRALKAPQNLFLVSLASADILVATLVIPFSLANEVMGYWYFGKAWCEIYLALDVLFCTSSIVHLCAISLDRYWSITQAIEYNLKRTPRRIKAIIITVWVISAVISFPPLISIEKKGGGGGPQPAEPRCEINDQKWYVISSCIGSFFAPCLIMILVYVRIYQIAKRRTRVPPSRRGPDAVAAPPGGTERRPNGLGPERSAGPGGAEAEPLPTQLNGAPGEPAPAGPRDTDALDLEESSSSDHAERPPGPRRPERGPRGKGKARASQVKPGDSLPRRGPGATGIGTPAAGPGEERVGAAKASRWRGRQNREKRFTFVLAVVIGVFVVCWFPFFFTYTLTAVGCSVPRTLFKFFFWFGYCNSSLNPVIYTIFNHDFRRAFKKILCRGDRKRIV
In words: Binding affinity to adrenergic alpha2A receptor at 1 uM by radioligand displacement assay. In short, it runs like this:
as §4

Assay [19] has as its target Sigma non-opioid intracellular receptor 1 (Homo sapiens) (UniProt Q99720). The assay is described as follows: Binding affinity to sigma 1 receptor at 1 uM by radioligand displacement assay. The essentials: as §4
Assay [20] addresses T5, 5-hydroxytryptamine receptor 2C (Homo sapiens). In words: Binding affinity to 5HT2C receptor at 1 uM by radioligand displacement assay. The essentials: as §4
In assay [21] the target is T9, Alpha-1D adrenergic receptor (Homo sapiens) (UniProt P25100).
T9 sequence (whole entry): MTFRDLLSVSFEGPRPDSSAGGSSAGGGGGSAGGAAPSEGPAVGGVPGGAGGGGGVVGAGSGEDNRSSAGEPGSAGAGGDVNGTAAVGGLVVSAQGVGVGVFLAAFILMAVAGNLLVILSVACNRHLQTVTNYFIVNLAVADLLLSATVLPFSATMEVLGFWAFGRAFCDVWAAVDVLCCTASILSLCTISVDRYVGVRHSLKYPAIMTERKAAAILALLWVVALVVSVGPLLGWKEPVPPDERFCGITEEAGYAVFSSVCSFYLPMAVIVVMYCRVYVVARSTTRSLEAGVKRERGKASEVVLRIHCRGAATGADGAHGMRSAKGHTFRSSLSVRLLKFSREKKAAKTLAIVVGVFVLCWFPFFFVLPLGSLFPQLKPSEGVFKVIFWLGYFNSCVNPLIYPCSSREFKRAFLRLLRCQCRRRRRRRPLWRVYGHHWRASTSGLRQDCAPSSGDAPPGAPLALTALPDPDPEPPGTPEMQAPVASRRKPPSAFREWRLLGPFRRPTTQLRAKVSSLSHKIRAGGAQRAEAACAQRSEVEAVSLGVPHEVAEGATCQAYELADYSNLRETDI
In words: Binding affinity to adrenergic Alpha-1D receptor at 1 uM by radioligand displacement assay. The essentials:
as §4

Assay [22] addresses T2, 5-hydroxytryptamine receptor 7. In words: Binding affinity to 5HT7 receptor at 1 uM by radioligand displacement assay. In short, it runs like this: as §4
Assay [23] concerns the target D(3) dopamine receptor (Homo sapiens) (UniProt P35462). In words: Binding affinity to dopamine D3 receptor at 1 uM by radioligand displacement assay. The essentials: as §4

As a reminder, the Ki is the dissociation constant of the complex between target and ligand, obtained from inhibition or displacement. What is called IC50 is the point on the concentration scale where inhibition reaches its midpoint.

Sequence of Sodium-dependent noradrenaline transporter (Homo sapiens) (P23975 whole entry): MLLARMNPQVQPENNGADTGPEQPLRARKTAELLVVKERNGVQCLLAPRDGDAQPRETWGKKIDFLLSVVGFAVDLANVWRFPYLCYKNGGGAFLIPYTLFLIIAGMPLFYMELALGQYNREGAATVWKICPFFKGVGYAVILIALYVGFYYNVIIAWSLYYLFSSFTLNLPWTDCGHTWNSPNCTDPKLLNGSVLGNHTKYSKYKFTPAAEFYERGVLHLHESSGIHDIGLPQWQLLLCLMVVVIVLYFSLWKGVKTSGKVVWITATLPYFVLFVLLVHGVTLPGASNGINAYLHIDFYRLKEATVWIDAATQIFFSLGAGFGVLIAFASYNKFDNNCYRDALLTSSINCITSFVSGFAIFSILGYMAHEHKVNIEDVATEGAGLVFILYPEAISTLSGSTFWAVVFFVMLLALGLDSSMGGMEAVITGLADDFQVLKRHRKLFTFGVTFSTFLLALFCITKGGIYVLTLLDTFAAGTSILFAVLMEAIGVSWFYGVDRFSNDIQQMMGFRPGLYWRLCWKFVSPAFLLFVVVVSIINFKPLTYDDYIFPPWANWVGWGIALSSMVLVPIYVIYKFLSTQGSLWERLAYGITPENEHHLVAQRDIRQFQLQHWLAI
Sequence of 5-hydroxytryptamine receptor 2B (Homo sapiens) (P41595 whole entry): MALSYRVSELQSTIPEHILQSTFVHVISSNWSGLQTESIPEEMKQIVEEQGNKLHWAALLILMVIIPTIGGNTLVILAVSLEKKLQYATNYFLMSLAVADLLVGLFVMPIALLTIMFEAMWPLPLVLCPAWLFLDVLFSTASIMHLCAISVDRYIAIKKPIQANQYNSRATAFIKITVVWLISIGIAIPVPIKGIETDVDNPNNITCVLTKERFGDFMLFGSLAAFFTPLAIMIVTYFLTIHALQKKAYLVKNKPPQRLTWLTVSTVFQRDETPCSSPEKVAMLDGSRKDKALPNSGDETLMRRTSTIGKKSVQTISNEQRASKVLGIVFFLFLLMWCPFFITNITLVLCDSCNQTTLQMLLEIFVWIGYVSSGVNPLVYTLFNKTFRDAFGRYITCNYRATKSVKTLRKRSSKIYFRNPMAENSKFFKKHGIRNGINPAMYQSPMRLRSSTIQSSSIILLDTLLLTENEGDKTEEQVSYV
Sequence of Sigma non-opioid intracellular receptor 1 (Homo sapiens) (Q99720 whole entry): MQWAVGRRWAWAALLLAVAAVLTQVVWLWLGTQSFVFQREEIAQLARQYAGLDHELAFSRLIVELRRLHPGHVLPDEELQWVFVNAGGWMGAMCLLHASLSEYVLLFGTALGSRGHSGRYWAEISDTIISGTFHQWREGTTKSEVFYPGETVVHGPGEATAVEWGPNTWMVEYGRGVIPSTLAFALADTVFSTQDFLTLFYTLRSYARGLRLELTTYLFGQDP
Sequence of D(3) dopamine receptor (Homo sapiens) (P35462 whole entry): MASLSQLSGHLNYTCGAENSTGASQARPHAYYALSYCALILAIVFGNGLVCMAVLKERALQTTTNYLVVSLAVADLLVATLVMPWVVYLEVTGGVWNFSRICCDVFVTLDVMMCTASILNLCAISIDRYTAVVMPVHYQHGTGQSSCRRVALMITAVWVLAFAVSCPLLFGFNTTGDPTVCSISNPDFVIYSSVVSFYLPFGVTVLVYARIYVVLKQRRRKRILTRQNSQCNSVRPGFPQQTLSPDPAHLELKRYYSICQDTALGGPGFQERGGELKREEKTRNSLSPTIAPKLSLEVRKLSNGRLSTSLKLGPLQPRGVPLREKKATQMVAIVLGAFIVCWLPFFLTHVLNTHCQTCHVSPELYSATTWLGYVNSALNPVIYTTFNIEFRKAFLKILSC

With `CN1CCc2[nH]c3ccc(S(=O)(=O)c4cccc(F)c4)cc3c2C1`, the Imax in assay [1] was determined as 100%.

Turning to `Cc1ccc2c(c1)c1c(n2CCc2ccc(C)nc2)CCN(C)C1` [LATREPIRDINE], the Ki in [2] is 0.008 µM; in assay [3], 0.076 µM; in assay [4], 0.026 µM; in assay [5] it was 0.034 µM; in assay [6] it was above 0.1 µM; in assay [7] it was 0.119 µM. The Imax in [1] turned out to be 100%.

Turning to `CN1CCc2[nH]c3ccc(S(=O)(=O)N(C)C)cc3c2C1`, the IC50 in [8] was found to be 26 µM. Besides, the Imax in assay [1] was found to be 100%.

For `CN1CCc2[nH]c3ccc(S(=O)(=O)c4cccnc4)cc3c2C1`, in assay [8], the IC50 turned out to be 3.4 µM. In addition, the Imax in assay [1] came to 100%.

Consider `CN1CCc2[nH]c3ccc(S(=O)(=O)Nc4cccc(F)c4)cc3c2C1`, for which the Activity was 80% in assay [9]; 27% in [10]; 20% in assay [11]; 80% in [12]; “Dose-dependent effect” in assay [2]; “Dose-dependent effect” in assay [13]. Moreover, the Activity in assay [14] is 80%; in assay [15], 15%; in assay [16] it was 37%; in assay [17], 20%; in assay [18], 60%; in assay [5] it was “Dose-dependent effect”. For the same compound, the Activity in [19] came out at 60%; in [20], 80%; in [21] it was 29%; in [22] it was 80%; in assay [23], 35%. In addition, the Ki in [2] was found to be 0.042 µM; in assay [3], 0.039 µM; in assay [5] it was 0.0021 µM; in assay [6], 0.007 µM. The Imax in assay [1] turned out to be 100%.

The values above are taken from ChEMBL document CHEMBL1157011, “8-Sulfonyl-substituted tetrahydro-1H-pyrido[4,3-b]indoles as 5-HT6 receptor antagonists” (Eur J Med Chem, 2010).
